Source: ChEMBL document CHEMBL4325889, “Natural products hybrids: 3,5,4'-Trimethoxystilbene-5,6,7-trimethoxyflavone chimeric analogs as potential cytotoxic agents against diverse human cancer cells” (Eur J Med Chem, 2019)

Columns and labels:
Assay type in all cases: functional
HCC 2998 = assay: Growth inhibition of human HCC2998 cells at 10 uM after 48 hrs by SRB assay relative to control; conditions: HCC 2998, 48 h, read-out: GI
Summary of the method: (§1)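 Screened at the National Cancer Institute by the standard NCI protocol using the sulforhodamine B assay, which measures cellular protein. Single dose of 10 µM. Result is percent growth inhibition; values above 100% mean cell number fell below the initial population. Values are the average of duplicates.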

786-0 = assay: Growth inhibition of human 786-0 cells at 10 uM after 48 hrs by SRB assay relative to control; conditions: 786-0, 48 h, read-out: GI; summary of the method: as §1
SN12C = assay: Growth inhibition of human SN12C cells at 10 uM after 48 hrs by SRB assay relative to control; conditions: read-out: GI; summary of the method: as §1
A549 = assay: Growth inhibition of human A549 cells at 10 uM after 48 hrs by SRB assay relative to control; conditions: A549, 48 h, read-out: GI; summary of the method: as §1
COLO 205 = assay: Growth inhibition of human COLO205 cells at 10 uM after 48 hrs by SRB assay relative to control; conditions: COLO 205, 48 h, read-out: GI; summary of the method: as §1
RXF 393 = assay: Growth inhibition of human RXF393 cells at 10 uM after 48 hrs by SRB assay relative to control; conditions: RXF 393, 48 h, read-out: GI; summary of the method: as §1
UACC-257 = assay: Growth inhibition of human UACC257 cells at 10 uM after 48 hrs by SRB assay relative to control; conditions: UACC-257, 48 h, read-out: GI
Summary of the method: (§2)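 NCI screen against its human cancer cell line panel by the standard NCI protocol, SRB protein stain. Single dose of 10 μM. Percent growth inhibition versus control; values above 100% mean the cell population fell below the starting number. Each value is the mean of duplicates.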

K562 = assay: Growth inhibition of human K562 cells at 10 uM after 48 hrs by SRB assay relative to control; conditions: K562, 48 h, read-out: GI; summary of the method: as §1
SK-MEL-28 = assay: Growth inhibition of human SK-MEL-28 cells at 10 uM after 48 hrs by SRB assay relative to control; conditions: SK-MEL-28, 48 h, read-out: GI; summary of the method: as §1
RPMI-8226 = assay: Growth inhibition of human RPMI8226 cells at 10 uM after 48 hrs by SRB assay relative to control; conditions: RPMI-8226, 48 h, read-out: GI; summary of the method: as §1
NCI-H226 = assay: Growth inhibition of human NCI-H226 cells at 10 uM after 48 hrs by SRB assay relative to control; conditions: NCI-H226, 48 h, read-out: GI; summary of the method: as §1
NCI-H322M = assay: Growth inhibition of human NCI-H322M cells at 10 uM after 48 hrs by SRB assay relative to control; conditions: read-out: GI; summary of the method: as §1
NCI-H23 = assay: Growth inhibition of human NCI-H23 cells at 10 uM after 48 hrs by SRB assay relative to control; conditions: NCI-H23, 48 h, read-out: GI; summary of the method: as §1
DU-145 = assay: Growth inhibition of human DU145 cells at 10 uM after 48 hrs by SRB assay relative to control; conditions: DU-145, 48 h, read-out: GI; summary of the method: as §1
MCF7 = assay: Growth inhibition of human MCF7 cells at 10 uM after 48 hrs by SRB assay relative to control; conditions: MCF7, 48 h, read-out: GI; summary of the method: as §1
SF-295 = assay: Growth inhibition of human SF295 cells at 10 uM after 48 hrs by SRB assay relative to control; conditions: SF-295, 48 h, read-out: GI; summary of the method: as §1
TK-10 = assay: Growth inhibition of human TK10 cells at 10 uM after 48 hrs by SRB assay relative to control; conditions: TK-10, 48 h, read-out: GI; summary of the method: as §2
SNB-75 = assay: Growth inhibition of human SNB75 cells at 10 uM after 48 hrs by SRB assay relative to control; conditions: SNB-75, 48 h, read-out: GI; summary of the method: as §2
SF-539 = assay: Growth inhibition of human SF539 cells at 10 uM after 48 hrs by SRB assay relative to control; conditions: SF-539, 48 h, read-out: GI; summary of the method: as §1
MDA-MB-468 = assay: Growth inhibition of human MDA-MB-468 cells at 10 uM after 48 hrs by SRB assay relative to control; conditions: MDA-MB-468, 48 h, read-out: GI; summary of the method: as §1
Hs-578T = assay: Growth inhibition of human Hs 578T cells at 10 uM after 48 hrs by SRB assay relative to control; conditions: read-out: GI; summary of the method: as §1
IGROV-1 = assay: Growth inhibition of human IGROV1 cells at 10 uM after 48 hrs by SRB assay relative to control; conditions: IGROV-1, 48 h, read-out: GI; summary of the method: as §1
LOX IMVI = assay: Growth inhibition of human LOXIMVI cells at 10 uM after 48 hrs by SRB assay relative to control; conditions: read-out: GI; summary of the method: as §1
NCI/ADR-RES = assay: Growth inhibition of human NCI/ADR-RES cells at 10 uM after 48 hrs by SRB assay relative to control; conditions: read-out: GI; summary of the method: as §1
SK-MEL-2 = assay: Growth inhibition of human SK-MEL-2 cells at 10 uM after 48 hrs by SRB assay relative to control; conditions: SK-MEL-2, 48 h, read-out: GI; summary of the method: as §1
SR = assay: Growth inhibition of human SR cells at 10 uM after 48 hrs by SRB assay relative to control; conditions: read-out: GI; summary of the method: as §2
HL-60(TB) = assay: Growth inhibition of human HL-60(TB) cells at 10 uM after 48 hrs by SRB assay relative to control; conditions: HL-60, 48 h, read-out: GI
Summary of the method: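 Run at NCI under its standard single-dose protocol against a leukemia cell panel. Cells were exposed to 10 µM; growth was read by sulforhodamine B staining of cellular protein and expressed as % growth inhibition versus untreated control. Values above 100% mean the cell population fell below the starting count (cytocidal). Each value is the average of duplicates.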

CCRF-CEM = assay: Growth inhibition of human CCRF-CEM cells at 10 uM after 48 hrs by SRB assay relative to control; conditions: read-out: GI; summary of the method: as §1
HCT-15 = assay: Growth inhibition of human HCT15 cells at 10 uM after 48 hrs by SRB assay relative to control; conditions: HCT-15, 48 h, read-out: GI; summary of the method: as §1
Malme-3M = assay: Growth inhibition of human MALME-3M cells at 10 uM after 48 hrs by SRB assay relative to control; conditions: read-out: GI; summary of the method: as §1
SK-MEL-5 = assay: Growth inhibition of human SK-MEL-5 cells at 10 uM after 48 hrs by SRB assay relative to control; conditions: SK-MEL-5, 48 h, read-out: GI; summary of the method: as §1
U-251 = assay: Growth inhibition of human U251 cells at 10 uM after 48 hrs by SRB assay relative to control; conditions: U-251, 48 h, read-out: GI; summary of the method: as §2
HOP-92 = assay: Growth inhibition of human HOP92 cells at 10 uM after 48 hrs by SRB assay relative to control; conditions: HOP-92, 48 h, read-out: GI; summary of the method: as §1
HCT-116 = assay: Growth inhibition of human HCT116 cells at 10 uM after 48 hrs by SRB assay relative to control; conditions: HCT-116, 48 h, read-out: GI; summary of the method: as §1

Row | Compound | inhibition of growth at 10 µM (HCC 2998) | inhibition of growth at 10 µM (786-0) | inhibition of growth at 10 µM (SN12C) | inhibition of growth at 10 µM (A549) | inhibition of growth at 10 µM (COLO 205) | inhibition of growth at 10 µM (RXF 393) | inhibition of growth at 10 µM (UACC-257) | inhibition of growth at 10 µM (K562) | inhibition of growth at 10 µM (SK-MEL-28) | inhibition of growth at 10 µM (RPMI-8226) | inhibition of growth at 10 µM (NCI-H226) | inhibition of growth at 10 µM (NCI-H322M) | inhibition of growth at 10 µM (NCI-H23) | inhibition of growth at 10 µM (DU-145) | inhibition of growth at 10 µM (MCF7) | inhibition of growth at 10 µM (SF-295) | inhibition of growth at 10 µM (TK-10) | inhibition of growth at 10 µM (SNB-75) | inhibition of growth at 10 µM (SF-539) | inhibition of growth at 10 µM (MDA-MB-468) | other results
1 | COc1cc2oc(-c3cccc(C(=O)Nc4ccc5c(c4)OCO5)c3)cc(=O)c2c(O)c1OC | -4.53% | 35.7% | 31.3% | 25.1% | 5.22% | 18.5% | 21.8% | 5.51% | 10.2% | 20.2% | 21.5% | 19% | 27.3% | 19.6% | 8.35% | 7.93% | 1.4% | 15.4% | 11.2% | 45.4% | inhibition of growth at 10 µM (Hs-578T): 27.3%; inhibition of growth at 10 µM (IGROV-1): 18.4%; inhibition of growth at 10 µM (LOX IMVI): 11.8%; inhibition of growth at 10 µM (NCI/ADR-RES): 29.4%; inhibition of growth at 10 µM (SK-MEL-2): 10.1%; inhibition of growth at 10 µM (SR): 24.1%; inhibition of growth at 10 µM (HL-60(TB)): 5.71%; inhibition of growth at 10 µM (CCRF-CEM): 2.77%; inhibition of growth at 10 µM (HCT-15): 6.45%; inhibition of growth at 10 µM (Malme-3M): 11.9%; inhibition of growth at 10 µM (SK-MEL-5): 16%; inhibition of growth at 10 µM (U-251): 44.2%; inhibition of growth at 10 µM (HOP-92): 27%; inhibition of growth at 10 µM (HCT-116): 43%
2 | COc1ccccc1C(=O)Nc1cccc(-c2cc(=O)c3c(O)c(OC)c(OC)cc3o2)c1 | -9.63% | 11.3% | 5.29% | 22.1% | -7.03% | -12.1% | 31.9% | 15.5% | -1.9% | 21.6% | 13% | 8.64% | 1.58% | -2.87% | -1.88% | 6.16% | -0.86% | 16.4% | 9.52% | -22.9% | inhibition of growth at 10 µM (Hs-578T): 11.4%; inhibition of growth at 10 µM (IGROV-1): 3.04%; inhibition of growth at 10 µM (LOX IMVI): 4.4%; inhibition of growth at 10 µM (NCI/ADR-RES): 5.26%; inhibition of growth at 10 µM (SK-MEL-2): 0.56%; inhibition of growth at 10 µM (SR): 16.5%; inhibition of growth at 10 µM (HL-60(TB)): 0.6%; inhibition of growth at 10 µM (CCRF-CEM): 5.53%; inhibition of growth at 10 µM (HCT-15): 3.51%; inhibition of growth at 10 µM (Malme-3M): -12.7%; inhibition of growth at 10 µM (SK-MEL-5): 13.4%; inhibition of growth at 10 µM (U-251): 33.1%; inhibition of growth at 10 µM (HOP-92): 5.45%; inhibition of growth at 10 µM (HCT-116): 11.7%
